Paper PMC3065953 (Inorganic chemistry, 2011)
Like-named read-outs stand apart in the source and are kept apart here.

Legend:
[1] = Cyclic voltammetry in DMF; format: physicochemical; settings: for Ep, V vs. Ag/AgCl (peak reduction potential): DMF, 0.1 M (n-Bu4N)PF6, scan rate 100 mV/s; for reduction peak potential: vs. Ag/AgCl, in DMF
[2] = cited from earlier work; for peak potential: in water / aqueous media; for Ep, V vs. Ag/AgCl (peak reduction potential): value in parentheses, aqueous solution
[3] = system: human lung carcinoma (A549) cells; test: MTT cytotoxicity assay in A549 cells; format: cell-based; settings: 72-h exposure, mean ± SD of at least three experiments
How it was run: (§1)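 Cells kept in DMEM/10% FBS/1% penicillin-streptomycin at 37 °C, 5% CO2. Seeded 1500 (A549) or 2500 (MRC-5) cells/well, 24 h, then 72 h in fresh medium with graded Pt concentrations. Pt(IV) complexes diluted from 10–20 mM DMSO stocks, reference Pt(II) drug from 2 mM PBS stock. MTT 0.8 mg/mL, 4 h; formazan dissolved in DMSO/10% pH 10.5 glycine buffer; A570. Viability normalized to Pt-free wells; IC50 extrapolated from curves. ≥3 independent experiments in triplicate.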

[4] = system: human normal lung fibroblasts (MRC-5) cells; test: MTT cytotoxicity assay in MRC-5 cells; format: cell-based; settings: for cytotoxicity relative to cisplatin / IC50: MRC-5 cells; for IC50: MTT assay, 72-h exposure, mean ± SD of at least three experiments; for factor less cytotoxic in the healthy cells compared to the cancerous cells: MRC-5 vs. A549 IC50
How it was run: as §1

[5] = Cyclic voltammetry in aqueous solution; format: physicochemical; settings: value in parentheses, this work (Figure S3)

Ep, V vs. Ag/AgCl (peak reduction potential) [1]	reduction peak potential [1]	Ep, V vs. Ag/AgCl (peak reduction potential) [5]	SMILES	peak potential [2]	Ep, V vs. Ag/AgCl (peak reduction potential) [2]	IC50 [3]	cytotoxicity relative to cisplatin [4]	IC50 [4]	factor less cytotoxic in the healthy cells compared to the cancerous cells [4]
−0.72 V	−722 mV	–	CC(=O)[O][Pt]([NH2])([NH2])([Cl])([Cl])[O]C(C)=O [Compound 1, c,c,t-[Pt(NH3)2Cl2(O2CCH3)2], reference compound]	−635 mV	−0.64 V	–	–	–	–
−0.85 V	–	–	[NH2][Pt]([NH2])([Cl])([Cl])([O]C(=O)NC1CCCC1)[O]C(=O)NC1CCCC1 [Compound 5]	–	–	0.6 ± 0.3 µM	more toxic	2.3 ± 0.7 µM	~2
−0.85 V	–	–	CC(C)(C)NC(=O)[O][Pt]([NH2])([NH2])([Cl])([Cl])[O]C(=O)NC(C)(C)C [Compound 4]	–	–	1 ± 0.3 µM	more toxic	2.8 ± 0.8 µM	~2
–	–	–	N.N.[Cl][Pt][Cl] [cisplatin, cis-diamminedichloroplatinum(II), reference compound]	–	–	7 ± 2.6 µM	–	4.3 ± 1.3 µM	–
−0.63 V	−625 mV	–	[NH2][Pt]([NH2])([Cl])([Cl])([O]C(=O)Nc1cccc2ccccc12)[O]C(=O)Nc1cccc2ccccc12 [Compound 11]	–	–	4.3 ± 1.5 µM	–	4.8 ± 0.3 µM	–
−0.45 V	−454 mV	–	[NH2][Pt]([NH2])([Cl])([Cl])([Cl])[Cl] [Compound 3, cis-[Pt(NH3)2Cl4], reference compound]	−260 mV	−0.26 V	–	–	–	–
–	–	–	[NH2][Pt]([NH2])([OH])([OH])([Cl])[Cl] [c,c,t-[Pt(NH3)2Cl2(OH)2]]	−880 mV	–	–	–	–	–
−0.35 V	−345 mV	0.01 V	[NH2][Pt]([NH2])([Cl])([Cl])([O]C(=O)C(F)(F)F)[O]C(=O)C(F)(F)F [Compound 2, c,c,t-[Pt(NH3)2Cl2(O2CCF3)2]]	–	–	–	–	–	–
−0.72 V	–	–	COc1ccc(NC(=O)[O][Pt]([NH2])([NH2])([Cl])([Cl])[O]C(=O)Nc2ccc(OC)cc2)cc1 [Compound 9]	–	–	5.3 ± 2.5 µM	–	9.3 ± 3.2 µM	–
